Published values of several laboratories.
Protocols differ between the studies behind these lines. pIC50: −log10 of the molar value.
PPO3: PPO3 (Agaricus bisporus, UniProt C7FF04)
HDAC2: Histone deacetylase 2 (HDAC2, Homo sapiens, UniProt Q92769)
HTR2A: 5-hydroxytryptamine receptor 2A (HTR2A, Homo sapiens, UniProt P28223)

Compound | target | observed | action | method | pIC50
Nc1nc(-c2ccc(I)cc2)cc(-c2ccc(-c3cc(-c4ccc(I)cc4)nc(N)n3)cc2)n1 | PPO3 | enzyme activity | inhibitor | absorbance | 4.51
O=C(/C=C/c1cccc(OS(=O)(=O)Oc2ccc(C(F)(F)F)cc2)c1)NO | HDAC2 | enzyme activity | inhibitor | fluorescence | 6.35
CCc1c(C)nc(-c2ccc(Cl)s2)nc1Nc1ccc(CC(=O)O)cc1 | cGMP-specific 3',5'-cyclic phosphodiesterase (PDE5A, Homo sapiens, UniProt O76074) | enzyme activity | inhibitor | FP | ~3.81
Cc1ccc(-c2cc(-c3ccc(-c4cc(-c5ccc(C)cc5)nc(N)n4)cc3)nc(N)n2)cc1 | PPO3 | enzyme activity | inhibitor | absorbance | 4.43
c1ccc(O[C@H]2CCN(Cc3ccc(-c4ccn[nH]4)o3)C2)cc1 | HTR2A | calcium signal | antagonist |  | 5.28
O=C(NO)c1cncc(OS(=O)(=O)Oc2ccc(C(F)(F)F)cc2)c1 | HDAC2 | enzyme activity | inhibitor | fluorescence | 5.25
CC(C)C(N)CCN(C)C(=O)C(=O)Nc1cc2ccccc2cc1Cl (stereo not drawn) | HTR2A | calcium signal | antagonist |  | 4.80
Nc1nc(-c2ccc(F)cc2)cc(-c2ccc(-c3cc(-c4ccc(F)cc4)nc(N)n3)cc2)n1 | PPO3 | enzyme activity | inhibitor | absorbance | 4.34
NCC1Cc2cc(F)ccc2N(C(=O)Cc2cc(F)ccc2Br)C1 (stereo not drawn) | HTR2A | calcium signal | antagonist |  | 5.94
C#Cc1ccc2c(=O)[nH]nc(Cc3ccc(F)c(C(=O)N4CCN(C(=O)C=C)CC4)c3)c2c1 | Poly [ADP-ribose] polymerase 1 (PARP1, Homo sapiens, UniProt P09874) | enzyme activity | inhibitor |  | 6.07
O=C1CC[C@H](N2Cc3cc(N4CCN(CC5CCN(c6ccc([C@@H]7c8ccc(O)cc8CC[C@@H]7c7ccccc7)cc6)CC5)CC4)ccc3C2=O)C(=O)N1 | Kappa-type opioid receptor (OPRK1, Homo sapiens, UniProt P41145) | ligand displacement |  | radioligand | 6.60
O=C(c1cc(C2CCNC2)[nH]n1)N1CCC(c2cccc(Cl)c2)C1 (stereo not drawn) | HTR2A | calcium signal | antagonist |  | 4.71
